A short description of assay [1]: Displacement of [3H]spiperone from human dopamine D4.4 receptor expressed in CHO cell membranes by radioligand binding assay. The method, boiled down: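 Competition binding used membranes from CHO cells stably expressing human D4.4R, at 4-10 µg protein/tube, with [3H]spiperone final 0.15-0.30 nM (KD 0.14-0.25 nM, Bmax 1000-1700 […]). Nonspecific binding was defined with 10 µM haloperidol. Ki was obtained by sigmoid fit to IC50 and then Cheng-Prusoff. Each Ki is the mean of two independent experiments, each run in triplicate.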
Background: Displacement assays read how much labelled ligand stays bound in the presence of the test substance.

For assay [2], the system named is D(2) dopamine receptor (Homo sapiens), P14416 [L94C]. As to the kind of experiment: Irreversible inhibition of [3H]spiperone binding to human D2short receptor L2.64C mutant expressed in HEK293T cell membranes incubated for 120 mins followed by compound wash out by radioligand depletion assay. As to conditions: HEK-293T. The gist of the method: (§1)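 For screening, membranes from HEK 293T cells expressing the D2short L2.64C mutant (50 µg/mL protein) were preincubated with compound for 120 min at 37 °C in pH 7.4 Tris buffer. The reference, haloperidol, was used at 20 nM. Membranes were centrifuged and washed four times for 30 min each. Residual specific [3H]spiperone binding was normalized to nonspecific 0% and total 100%. Values are the mean of 2-4 experiments, each in quadruplicate, ±SD.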
D(2) dopamine receptor (Homo sapiens), P14416 [L94C], sequence (P14416 whole entry L94C): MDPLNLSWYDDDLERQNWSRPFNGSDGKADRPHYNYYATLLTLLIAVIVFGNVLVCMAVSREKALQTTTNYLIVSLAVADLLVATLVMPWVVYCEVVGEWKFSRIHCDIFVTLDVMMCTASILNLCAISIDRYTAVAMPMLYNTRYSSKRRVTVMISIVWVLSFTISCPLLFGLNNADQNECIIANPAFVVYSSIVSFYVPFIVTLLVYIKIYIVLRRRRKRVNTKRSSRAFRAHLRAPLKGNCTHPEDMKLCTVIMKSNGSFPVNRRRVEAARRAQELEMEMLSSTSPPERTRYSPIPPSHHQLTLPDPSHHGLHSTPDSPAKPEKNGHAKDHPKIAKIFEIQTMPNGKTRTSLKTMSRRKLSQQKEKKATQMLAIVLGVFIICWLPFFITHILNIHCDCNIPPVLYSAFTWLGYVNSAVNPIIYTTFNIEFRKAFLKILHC

The species named for assay [3] is Homo sapiens. As to the kind of experiment: Selectivity index, ratio of Ki for human dopamine D4.4 receptor expressed in CHO cell membranes to Ki for human D2short receptor expressed in CHO cell membranes. The class given is cell-based. The gist of the method:
(§2)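 Ratios of Ki values from [3H]spiperone competition binding on CHO membranes stably expressing human D2short, D3 or D4.4 receptors. The D3 and D4 Ki values are each divided by the D2short Ki.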

Assay [4] deals with HEK-293T. As to the kind of experiment: Inhibition of [3H]spiperone binding to human D2short receptor L2.64C mutant expressed in HEK293T cell membranes at 2 and 5 uM incubated for 240 mins by radioligand depletion assay.
Assay [5] has as its system D(2) dopamine receptor (Homo sapiens), P14416 [L94C]. As to the kind of experiment: Irreversible inhibition of [3H]spiperone binding to human D2short receptor L2.64C mutant expressed in HEK293T cell membranes assessed as remaining [3H]spiperone binding at 5 and 20 uM incubated for 120 mins followed by compound wash out by radioligand depletion assay. As to conditions: HEK-293T. The method, boiled down:
as §1

For assay [6], the target named is T1, D(2) dopamine receptor (Homo sapiens, UniProt P14416). As to the kind of experiment: Displacement of [3H]spiperone from human D2short receptor expressed in CHO cell membranes by radioligand binding assay.
T1 sequence (P14416 whole entry): as the sequence (P14416 whole entry L94C) above, with C94L counted along it
The test system of assay [7] is D(2) dopamine receptor (Homo sapiens), P14416 [L94C]. As to the kind of experiment: Irreversible inhibition of [3H]spiperone binding to human D2short receptor L2.64C mutant expressed in HEK293T cell membranes assessed as covalent binding at 5 and 20 uM incubated for 120 mins followed by compound wash out by radioligand depletion assay. Also on record: scale not given: the % may be the effect or the level left. As to conditions: HEK-293T. The method, boiled down: as §1

In assay [8] the target is T1, D(2) dopamine receptor. As to the kind of experiment: Displacement of [3H]spiperone from human D2long receptor expressed in CHO cell membranes by radioligand binding assay.
Assay [9] has as its system D(2) dopamine receptor (Homo sapiens), P14416 [L94C]. As to the kind of experiment: Irreversible inhibition of [3H]spiperone binding to human D2short receptor L2.64C mutant expressed in HEK293T cell membranes at 5 uM incubated for 120 mins followed by compound wash out by radioligand depletion assay. As to conditions: HEK-293T. The method, boiled down:
as §1

The species entered for assay [10] is Homo sapiens. As to the kind of experiment: Selectivity index, ratio of Ki for human D2short receptor expressed in CHO cell membranes to Ki for human D2short receptor L2.64C mutant expressed in HEK293T cell membranes. The class given is cell-based. The method, boiled down: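 Ratio of the D2short Ki from CHO membranes to the Ki measured at the transiently expressed L2.64C mutant in HEK 293T membranes. Both Ki values come from [3H]spiperone competition binding with Cheng-Prusoff conversion.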

Assay [11] is filed under the species Homo sapiens. As to the kind of experiment: Selectivity index, ratio of Ki for human D3 receptor expressed in CHO cell membranes to Ki for human D2short receptor expressed in CHO cell membranes. The class given is cell-based. The method, boiled down:
as §2

The test system of assay [12] is D(2) dopamine receptor (Homo sapiens), P14416 [L94C]. As to the kind of experiment: Irreversible inhibition of [3H]spiperone binding to human D2short receptor L2.64C mutant expressed in HEK293T cell membranes at 20 uM incubated for 120 mins followed by compound wash out by radioligand depletion assay. As to conditions: HEK-293T. The method, boiled down: as §1
Assay [13] is described as follows: Displacement of [3H]spiperone from human D2short receptor L2.64C mutant expressed in HEK293T cell membranes by radioligand binding assay. As to conditions: hek-293t. The method, boiled down:
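Membranes from HEK 293T cells transiently transfected with the mutant receptor in pcDNA3.1 were used for competition binding against [3H]spiperone (81 Ci/mmol), final 0.15-0.30 nM. Nonspecific binding was defined with 10 µM haloperidol. Protein was measured by Lowry with a BSA standard. IC50 came from a sigmoid nonlinear fit and was converted to Ki by Cheng-Prusoff.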

The target of another assay is D(3) dopamine receptor (Homo sapiens, UniProt P35462). As to the kind of experiment: Displacement of [3H]spiperone from human D3 receptor expressed in CHO cell membranes by radioligand binding assay.
D(3) dopamine receptor, sequence (P35462 whole entry): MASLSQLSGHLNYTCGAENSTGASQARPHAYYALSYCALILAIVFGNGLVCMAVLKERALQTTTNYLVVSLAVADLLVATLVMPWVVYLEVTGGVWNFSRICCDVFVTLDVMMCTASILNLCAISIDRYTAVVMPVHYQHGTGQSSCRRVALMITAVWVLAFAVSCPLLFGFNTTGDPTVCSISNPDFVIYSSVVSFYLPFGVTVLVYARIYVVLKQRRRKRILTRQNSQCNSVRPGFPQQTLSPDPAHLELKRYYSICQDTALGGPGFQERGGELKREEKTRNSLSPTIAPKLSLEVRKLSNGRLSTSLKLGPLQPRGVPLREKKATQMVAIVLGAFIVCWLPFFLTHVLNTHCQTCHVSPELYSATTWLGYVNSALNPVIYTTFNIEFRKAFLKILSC
In assay [14] the test system is HEK-293T. As to the kind of experiment: Inhibition of [3H]spiperone binding to human D2short receptor L2.64C mutant expressed in HEK293T cell membranes at 2 and 5 uM incubated for 30 mins by radioligand depletion assay.
Assay [15] relates to D(2) dopamine receptor (Homo sapiens), P14416 [L94C]. As to the kind of experiment: Irreversible inhibition of [3H]spiperone binding to human D2short receptor L2.64C mutant expressed in HEK293T cell membranes at 1 uM incubated for 120 mins followed by compound wash out by radioligand depletion assay. As to conditions: HEK-293T. The gist of the method:
as §1

Assay [16] has the same test system. As to the kind of experiment: Irreversible inhibition of [3H]spiperone binding to human D2short receptor L2.64C mutant expressed in HEK293T cell membranes at 10 uM incubated for 120 mins followed by compound wash out by radioligand depletion assay. As to conditions: HEK-293T. The gist of the method: as §1
Assay [17] relates to HEK-293T. As to the kind of experiment: Inhibition of [3H]spiperone binding to human D2short receptor L2.64C mutant expressed in HEK293T cell membranes at 2 and 5 uM incubated for 120 mins by radioligand depletion assay.
Assay [18] relates to HEK-293T. As to the kind of experiment: Inhibition of [3H]spiperone binding to human D2short receptor L2.64C mutant expressed in HEK293T cell membranes at 1 and 5 uM incubated for 30 mins by radioligand depletion assay. The gist of the method:
(§3)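 For kinetics, mutant receptor membranes from HEK 293T cells (50 µg/mL protein) were preincubated with compound at two concentrations for 15 to 240 min, at 37 °C, pH 7.4. The buffer was Tris/EDTA/MgCl2/bacitracin/trypsin inhibitor. Incubation was stopped by centrifugation, then membranes were washed four times (30 min resuspension each). Remaining specific [3H]spiperone binding was then measured, with 10 µM haloperidol defining nonspecific binding. Data were normalized to nonspecific 0% and total 100%.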

For assay [19], the system named is HEK-293T. As to the kind of experiment: Inhibition of [3H]spiperone binding to human D2short receptor L2.64C mutant expressed in HEK293T cell membranes at 1 and 5 uM incubated for 240 mins by radioligand depletion assay. As to conditions: in the assay text read “120 mins” for “240 mins”. The gist of the method: as §3

A word on the Ki: it is a measure of affinity in units of concentration, obtained from inhibition or displacement. `O=C(CCCN1CCC(O)(c2ccc(Cl)cc2)CC1)c1ccc(F)cc1` [HALOPERIDOL] returned a Ki in assay [1] of 7.2 nM.
Broadly, the inhibition is the drop in the measured response relative to a control, in per cent. Turning to `COc1cc(CCN2CCC(O)(c3ccc(Cl)cc3)CC2)ccc1OCCCSSCCN`, the inhibition entry in assay [2] was “Dose-dependent effect”; with HEK-293T [4], 85%; in [9], 60 to 85%; in assay [12], 70 to 95%; in the assay with HEK-293T [14], 87%. Also, the values for the Ratio Ki in the assay filed under Homo sapiens [3], in the assay filed under Homo sapiens [10] and in the assay listed under Homo sapiens [11] were 1.6, 1.1 and 0.63, respectively. Moreover, the Ki in assay [1] turned out to be 1500 nM; at D(2) dopamine receptor [6], 940 nM; on D(2) dopamine receptor [8], 1000 nM; in assay [13], 850 nM; on D(3) dopamine receptor, 600 nM. Moreover, the Activity in [5] was 10%; in assay [7], above 90%.
With `O=C(CCCN1CCC(O)(c2ccc(Cl)cc2)CC1)c1ccc(OCCSSCCO)cc1`, the values for the inhibition entry in assay [2], in assay [15] and in assay [16] were “Dose-dependent effect”, 20% and below 70%, respectively. The Ratio Ki in the assay listed under Homo sapiens [3] was found to be 13; in the assay listed under Homo sapiens [10], 0.22; in the assay filed under Homo sapiens [11], 1.9. Also, the Ki in [1] came out at 970 nM; on D(2) dopamine receptor [6], 73 nM; at D(2) dopamine receptor [8] it was 240 nM; in assay [13], 330 nM; on D(3) dopamine receptor, 140 nM.
`COc1cc(CCN2CCC(O)(c3ccc(Cl)cc3)CC2)ccc1OCCSSCCN`: the inhibition result in assay [2] was “Dose-dependent effect”; in the assay with HEK-293T [4] it was 82%; in [9], 60 to 85%; in assay [12], 70 to 95%; in the assay with HEK-293T [14], 72%. For the same compound, the results for the Ratio Ki in the assay filed under Homo sapiens [3], in the assay listed under Homo sapiens [10] and in the assay filed under Homo sapiens [11] were 0.73, 2.7 and 0.26, respectively. The Ki stood at 1100 nM in assay [1]; 1500 nM on D(2) dopamine receptor [6]; 1500 nM on D(2) dopamine receptor [8]; 550 nM in assay [13]; 390 nM at D(3) dopamine receptor.
In the case of `O=C(NCCN1CCC(O)(c2ccc(Cl)cc2)CC1)NCCN1C(=O)C=CC1=O`, the inhibition entry in [2] was “Dose-dependent effect”; in the assay with HEK-293T [17], above 90%; in [9], 60 to 85%; in [12], 70 to 95%; in the assay with HEK-293T [14], 70 to 85%. In addition, the values for the Ratio Ki in the assay listed under Homo sapiens [3], in the assay listed under Homo sapiens [10] and in the assay listed under Homo sapiens [11] were above 33, 1.7 and 0.46, respectively. Moreover, the Ki in assay [1] was above 50000 nM; at D(2) dopamine receptor [6], 1500 nM; on D(2) dopamine receptor [8], 2200 nM; in assay [13], 860 nM; on D(3) dopamine receptor, 690 nM. Further, the figures for the Activity in assay [5] and in assay [7] were 5% and above 90%, respectively.
With `[N-]=[N+]=NCCSSCCn1cc(C(=O)CCCN2CCC(O)(c3ccc(Cl)cc3)CC2)nn1`, the inhibition was 80% in the assay with HEK-293T [18]; “Dose-dependent effect” in [2]; 60 to 85% in assay [15]; 70 to 95% in assay [9]; 86% in the assay with HEK-293T [19]. The Ratio Ki in the assay listed under Homo sapiens [3] amounted to 23; in the assay filed under Homo sapiens [10] it was 0.44; in the assay listed under Homo sapiens [11] it was 1.5. Moreover, the Ki in assay [1] was determined as 3200 nM; on D(2) dopamine receptor [6], 140 nM; on D(2) dopamine receptor [8] it was 260 nM; in [13] it was 320 nM; at D(3) dopamine receptor it was 210 nM.

The record behind these values is ChEMBL document CHEMBL4043101, “Potent haloperidol derivatives covalently binding to the dopamine D2 receptor” (Bioorg Med Chem, 2017).
